37 compounds from ChEMBL document CHEMBL1275372, “Conformationally restricted homotryptamines. Part 7: 3-cis-(3-aminocyclopentyl)indoles as potent selective serotonin reuptake inhibitors” (J Med Chem, 2010) can be followed below.

Usually IC50 stands for the concentration that gives 50% inhibition. The term bioavailability denotes the share of a dose that reaches the circulation, judged against a reference dose that is usually intravenous. Lower therefore signals little systemic uptake. For orientation: half-life means the time in which the quantity being followed falls by half. Read a low half-life as rapid decline. For orientation: Tmax means the time at which the peak concentration occurs.

Series [1] concerns the target Sodium-dependent serotonin transporter (Homo sapiens, UniProt P31645). Description: Binding affinity to human SERT.
Series [2] in a line: Oral bioavailability in rat plasma at 3 mg/kg by microdialysis method. Format: ADME, organism-based. In short, it runs like this:
(§1)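 Rats dosed orally at 3 mg/kg as part of the frontal-cortex microdialysis experiments. Drug levels in brain and plasma sampled at 2 h after dosing. Oral bioavailability, Tmax and half-life are reported from the same oral 3 mg/kg dosing in rat.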

Series [3] can be described thus: Half life in rat at 3 mg/kg, po by microdialysis method. Further details: dose 3 mg/kg, route oral. To be noted: in vivo. Format: ADME, organism-based. In short, it runs like this: as §1
Series [4] in a line: Tmax in rat at 3 mg/kg, po by microdialysis method. Type of series: ADME, organism-based. Further details: dose 3 mg/kg, route oral. As to conditions: in vivo. In short, it runs like this:
as §1

In series [5] the target is T1, 5-hydroxytryptamine receptor 1A (Homo sapiens, UniProt P08908).
T1 sequence (P08908 whole entry): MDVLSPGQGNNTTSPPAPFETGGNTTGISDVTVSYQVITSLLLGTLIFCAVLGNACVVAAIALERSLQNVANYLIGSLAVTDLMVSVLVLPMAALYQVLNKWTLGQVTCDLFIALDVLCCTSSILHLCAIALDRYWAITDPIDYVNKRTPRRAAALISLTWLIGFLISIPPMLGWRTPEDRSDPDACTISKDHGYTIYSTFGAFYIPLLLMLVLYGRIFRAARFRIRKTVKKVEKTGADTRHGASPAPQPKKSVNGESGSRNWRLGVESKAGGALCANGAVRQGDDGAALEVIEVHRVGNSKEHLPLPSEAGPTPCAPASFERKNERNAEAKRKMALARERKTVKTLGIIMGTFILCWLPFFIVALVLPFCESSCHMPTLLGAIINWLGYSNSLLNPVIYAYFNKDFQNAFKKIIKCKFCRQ
Description: Binding affinity to 5HT1A receptor.

For series [6], the system named is Rattus norvegicus. Description: Increase in extracellular serotonin levels in rat frontal cortex at 5 mg/kg, po by microdialysis method relative to untreated control. Type of series: functional, organism-based. Details: dose 5 mg/kg. In short, it runs like this:
(§2)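 In vivo microdialysis in rat frontal cortex measuring extracellular serotonin. Oral doses were 1 and 3 mg/kg, with a reference SSRI at 5 mg/kg po; an iv arm used 1.0 mg/kg. Change is expressed as percent increase over vehicle-treated controls, with significance tested against vehicle.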

The target of series [7] is 5-hydroxytryptamine receptor 2A (Homo sapiens, UniProt P28223). Description: Binding affinity to 5HT2A receptor.
The subject of series [8] is Rattus norvegicus. In words: Increase in extracellular serotonin levels in rat frontal cortex at 3 mg/kg, po by microdialysis method relative to untreated control. Format: functional. In short, it runs like this:
as §2

The target in series [9] is D(1A) dopamine receptor (Homo sapiens, UniProt P21728). In words: Binding affinity to dopamine D1.
In series [10] the target is D(2) dopamine receptor (Homo sapiens, UniProt P14416). In words: Binding affinity to dopamine D2.
Series [11] has as its target 5-hydroxytryptamine receptor 6 (Homo sapiens, UniProt P50406). Description: Binding affinity to 5HT6 receptor.
Series [12] has as its target 5-hydroxytryptamine receptor 5A (Homo sapiens, UniProt P47898). Description: Binding affinity to 5HT5A receptor.
The subject of series [13] is Brain. In words: Drug concentration in rat brain at 3 mg/kg, po after 2 hrs by microdialysis method. Type of series: ADME, organism-based. Further details: dose 3 mg/kg, route oral. As to conditions: in vivo. In short, it runs like this:
as §1

The target in series [14] is 5-hydroxytryptamine receptor 1B (Homo sapiens, UniProt P28222). In words: Binding affinity to 5HT1B receptor.
Series [15] has as its system Rattus norvegicus. In words: Increase in extracellular serotonin levels in po dosed rat frontal cortex. Type of series: functional, organism-based. In short, it runs like this:
as §2

Series [16] addresses Sodium-dependent noradrenaline transporter (Homo sapiens, UniProt P23975). Description: Binding affinity to human NET.
Series [17] concerns the target 5-hydroxytryptamine receptor 2B (Homo sapiens, UniProt P41595). In words: Binding affinity to 5HT2B receptor.
The target of series [18] is 5-hydroxytryptamine receptor 4 (Homo sapiens, UniProt Q13639). Description: Binding affinity to 5HT4 receptor.
Series [19] addresses 5-hydroxytryptamine receptor 7 (Homo sapiens, UniProt P34969). In words: Binding affinity to 5HT7 receptor.
Series [20] concerns the target T2, 5-hydroxytryptamine receptor 2C (Homo sapiens, UniProt P28335).
T2 sequence (P28335 whole entry): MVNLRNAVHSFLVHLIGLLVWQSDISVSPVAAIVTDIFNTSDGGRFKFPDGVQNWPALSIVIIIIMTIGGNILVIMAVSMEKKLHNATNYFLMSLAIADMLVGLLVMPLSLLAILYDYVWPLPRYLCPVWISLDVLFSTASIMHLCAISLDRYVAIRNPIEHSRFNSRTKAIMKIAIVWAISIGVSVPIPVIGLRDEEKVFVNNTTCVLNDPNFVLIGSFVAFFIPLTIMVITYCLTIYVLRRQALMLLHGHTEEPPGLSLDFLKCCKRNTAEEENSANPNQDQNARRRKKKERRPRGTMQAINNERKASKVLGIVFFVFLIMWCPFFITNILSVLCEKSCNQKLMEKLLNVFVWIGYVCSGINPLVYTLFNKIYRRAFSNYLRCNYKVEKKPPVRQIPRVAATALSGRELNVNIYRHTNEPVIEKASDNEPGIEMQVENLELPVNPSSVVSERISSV
Description: Binding affinity to 5HT2C receptor.

Series [21] deals with Sodium-dependent dopamine transporter (Homo sapiens, UniProt Q01959). Description: Binding affinity to human DAT.
Series [22] in a line: Drug concentration in rat plasma at 3 mg/kg, po after 2 hrs by microdialysis method. Format: ADME, organism-based. Further details: dose 3 mg/kg, route oral. In short, it runs like this: as §1

Active and inactive are the calls of the source. The calls are words filed in the database; no cut-off is given here. Bounds are passed on as bounds.

Sequence of Sodium-dependent serotonin transporter (P31645 whole entry): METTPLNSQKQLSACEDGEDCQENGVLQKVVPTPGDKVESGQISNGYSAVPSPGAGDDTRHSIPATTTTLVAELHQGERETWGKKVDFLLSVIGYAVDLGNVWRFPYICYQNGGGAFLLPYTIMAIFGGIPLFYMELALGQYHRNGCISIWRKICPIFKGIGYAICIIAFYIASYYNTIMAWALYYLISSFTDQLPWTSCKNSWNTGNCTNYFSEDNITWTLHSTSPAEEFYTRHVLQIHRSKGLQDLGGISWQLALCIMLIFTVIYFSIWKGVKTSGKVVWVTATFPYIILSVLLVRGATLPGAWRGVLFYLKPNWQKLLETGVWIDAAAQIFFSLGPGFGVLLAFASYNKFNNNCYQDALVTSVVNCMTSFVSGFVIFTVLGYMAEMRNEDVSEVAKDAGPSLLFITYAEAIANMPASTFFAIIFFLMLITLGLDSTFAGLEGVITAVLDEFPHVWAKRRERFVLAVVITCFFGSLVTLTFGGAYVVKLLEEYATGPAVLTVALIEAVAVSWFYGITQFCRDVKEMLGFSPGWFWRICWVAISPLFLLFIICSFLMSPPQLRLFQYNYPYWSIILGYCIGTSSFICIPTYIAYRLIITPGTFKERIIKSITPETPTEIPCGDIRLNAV
Sequence of 5-hydroxytryptamine receptor 2A (P28223 whole entry): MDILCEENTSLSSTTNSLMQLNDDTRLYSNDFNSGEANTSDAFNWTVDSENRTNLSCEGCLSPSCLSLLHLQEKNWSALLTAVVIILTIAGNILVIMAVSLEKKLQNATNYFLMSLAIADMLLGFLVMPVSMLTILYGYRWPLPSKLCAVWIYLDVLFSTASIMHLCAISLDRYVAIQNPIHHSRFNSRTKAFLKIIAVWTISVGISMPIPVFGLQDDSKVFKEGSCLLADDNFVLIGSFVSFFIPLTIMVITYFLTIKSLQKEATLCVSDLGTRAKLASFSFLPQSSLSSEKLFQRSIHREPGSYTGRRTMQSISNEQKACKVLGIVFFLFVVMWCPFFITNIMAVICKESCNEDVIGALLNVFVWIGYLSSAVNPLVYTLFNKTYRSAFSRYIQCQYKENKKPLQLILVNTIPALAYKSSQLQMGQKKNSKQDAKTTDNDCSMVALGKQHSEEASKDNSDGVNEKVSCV
Sequence of 5-hydroxytryptamine receptor 5A (P47898 whole entry): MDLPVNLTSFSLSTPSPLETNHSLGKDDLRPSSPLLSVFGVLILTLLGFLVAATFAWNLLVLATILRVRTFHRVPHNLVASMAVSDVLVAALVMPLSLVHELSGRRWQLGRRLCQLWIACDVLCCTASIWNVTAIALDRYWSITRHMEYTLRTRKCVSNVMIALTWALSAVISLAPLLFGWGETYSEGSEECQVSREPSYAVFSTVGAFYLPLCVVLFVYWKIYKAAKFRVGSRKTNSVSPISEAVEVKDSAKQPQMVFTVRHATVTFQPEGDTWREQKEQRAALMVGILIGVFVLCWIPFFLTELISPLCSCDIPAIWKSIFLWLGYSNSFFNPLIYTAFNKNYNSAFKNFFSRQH
Sequence of 5-hydroxytryptamine receptor 2B (P41595 whole entry): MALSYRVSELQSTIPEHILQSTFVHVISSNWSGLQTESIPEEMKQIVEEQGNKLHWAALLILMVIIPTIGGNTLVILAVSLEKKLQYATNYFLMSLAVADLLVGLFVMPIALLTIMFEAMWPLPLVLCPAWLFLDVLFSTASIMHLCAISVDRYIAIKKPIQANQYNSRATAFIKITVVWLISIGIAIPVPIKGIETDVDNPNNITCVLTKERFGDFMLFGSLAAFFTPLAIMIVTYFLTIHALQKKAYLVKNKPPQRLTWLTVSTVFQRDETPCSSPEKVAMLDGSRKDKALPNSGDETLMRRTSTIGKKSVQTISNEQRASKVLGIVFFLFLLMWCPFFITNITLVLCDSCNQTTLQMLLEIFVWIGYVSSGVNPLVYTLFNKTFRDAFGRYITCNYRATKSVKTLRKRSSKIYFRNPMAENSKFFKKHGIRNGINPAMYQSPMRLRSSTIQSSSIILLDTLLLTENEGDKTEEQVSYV
Sequence of D(1A) dopamine receptor (P21728 whole entry): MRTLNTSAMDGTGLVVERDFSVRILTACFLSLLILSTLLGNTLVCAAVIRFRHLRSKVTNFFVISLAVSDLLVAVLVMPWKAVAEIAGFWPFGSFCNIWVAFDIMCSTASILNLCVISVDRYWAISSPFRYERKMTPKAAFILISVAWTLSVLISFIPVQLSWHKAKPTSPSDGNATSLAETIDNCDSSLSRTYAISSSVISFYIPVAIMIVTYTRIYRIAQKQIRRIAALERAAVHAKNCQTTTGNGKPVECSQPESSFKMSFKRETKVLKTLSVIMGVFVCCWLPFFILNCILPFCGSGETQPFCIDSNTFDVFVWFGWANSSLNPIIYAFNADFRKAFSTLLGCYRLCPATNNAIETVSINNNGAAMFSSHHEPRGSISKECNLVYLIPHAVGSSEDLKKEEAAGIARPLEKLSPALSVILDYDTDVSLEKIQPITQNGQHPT
Sequence of 5-hydroxytryptamine receptor 6 (P50406 whole entry): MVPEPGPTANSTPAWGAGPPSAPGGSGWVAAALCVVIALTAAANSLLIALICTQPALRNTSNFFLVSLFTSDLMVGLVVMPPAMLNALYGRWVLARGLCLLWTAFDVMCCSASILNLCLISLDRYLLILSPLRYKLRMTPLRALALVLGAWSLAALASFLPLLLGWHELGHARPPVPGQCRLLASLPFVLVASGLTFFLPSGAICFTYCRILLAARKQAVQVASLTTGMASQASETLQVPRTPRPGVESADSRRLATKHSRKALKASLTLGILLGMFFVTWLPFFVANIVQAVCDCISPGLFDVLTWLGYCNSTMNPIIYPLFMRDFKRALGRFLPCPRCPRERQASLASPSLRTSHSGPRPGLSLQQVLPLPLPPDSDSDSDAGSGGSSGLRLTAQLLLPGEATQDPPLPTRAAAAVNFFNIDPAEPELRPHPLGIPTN
Sequence of D(2) dopamine receptor (P14416 whole entry): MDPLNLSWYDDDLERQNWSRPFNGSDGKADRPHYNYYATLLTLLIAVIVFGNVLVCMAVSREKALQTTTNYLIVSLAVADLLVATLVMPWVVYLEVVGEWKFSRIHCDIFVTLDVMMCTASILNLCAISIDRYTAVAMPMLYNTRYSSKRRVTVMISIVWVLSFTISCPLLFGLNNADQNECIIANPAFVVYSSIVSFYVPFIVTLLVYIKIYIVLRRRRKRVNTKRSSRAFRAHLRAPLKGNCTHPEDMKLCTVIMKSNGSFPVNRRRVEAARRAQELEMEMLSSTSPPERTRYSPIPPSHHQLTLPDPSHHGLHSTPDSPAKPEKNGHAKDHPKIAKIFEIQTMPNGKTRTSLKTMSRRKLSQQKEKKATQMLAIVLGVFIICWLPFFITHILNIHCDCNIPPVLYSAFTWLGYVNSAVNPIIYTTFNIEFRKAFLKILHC
Sequence of Sodium-dependent noradrenaline transporter (P23975 whole entry): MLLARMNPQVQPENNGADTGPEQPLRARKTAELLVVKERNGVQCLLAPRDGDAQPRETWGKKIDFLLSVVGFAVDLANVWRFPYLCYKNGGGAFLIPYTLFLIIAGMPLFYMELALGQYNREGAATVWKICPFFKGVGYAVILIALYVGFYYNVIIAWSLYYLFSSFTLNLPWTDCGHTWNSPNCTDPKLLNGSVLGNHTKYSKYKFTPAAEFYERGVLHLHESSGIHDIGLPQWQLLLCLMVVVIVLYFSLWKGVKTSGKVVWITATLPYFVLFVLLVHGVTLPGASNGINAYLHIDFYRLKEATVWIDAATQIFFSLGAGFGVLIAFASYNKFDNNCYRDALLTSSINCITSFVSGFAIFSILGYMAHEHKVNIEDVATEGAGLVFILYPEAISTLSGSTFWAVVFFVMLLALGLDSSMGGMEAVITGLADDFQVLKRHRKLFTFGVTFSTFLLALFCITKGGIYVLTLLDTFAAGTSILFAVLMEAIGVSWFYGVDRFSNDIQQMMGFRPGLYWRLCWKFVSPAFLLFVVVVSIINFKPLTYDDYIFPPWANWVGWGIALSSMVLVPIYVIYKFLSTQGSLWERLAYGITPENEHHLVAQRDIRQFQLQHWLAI
Sequence of 5-hydroxytryptamine receptor 7 (P34969 whole entry): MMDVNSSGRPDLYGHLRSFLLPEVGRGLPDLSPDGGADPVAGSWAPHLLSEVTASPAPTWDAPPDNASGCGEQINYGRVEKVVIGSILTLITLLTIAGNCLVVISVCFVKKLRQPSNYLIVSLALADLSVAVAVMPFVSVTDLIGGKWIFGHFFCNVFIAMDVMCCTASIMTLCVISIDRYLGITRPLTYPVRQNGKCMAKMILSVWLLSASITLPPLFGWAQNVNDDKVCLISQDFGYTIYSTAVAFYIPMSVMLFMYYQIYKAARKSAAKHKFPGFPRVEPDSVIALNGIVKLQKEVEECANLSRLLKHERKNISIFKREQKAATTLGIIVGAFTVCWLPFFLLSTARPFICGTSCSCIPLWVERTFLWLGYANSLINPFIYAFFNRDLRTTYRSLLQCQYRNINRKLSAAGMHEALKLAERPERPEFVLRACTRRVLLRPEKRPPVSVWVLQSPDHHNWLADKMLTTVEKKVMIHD
Sequence of Sodium-dependent dopamine transporter (Q01959 whole entry): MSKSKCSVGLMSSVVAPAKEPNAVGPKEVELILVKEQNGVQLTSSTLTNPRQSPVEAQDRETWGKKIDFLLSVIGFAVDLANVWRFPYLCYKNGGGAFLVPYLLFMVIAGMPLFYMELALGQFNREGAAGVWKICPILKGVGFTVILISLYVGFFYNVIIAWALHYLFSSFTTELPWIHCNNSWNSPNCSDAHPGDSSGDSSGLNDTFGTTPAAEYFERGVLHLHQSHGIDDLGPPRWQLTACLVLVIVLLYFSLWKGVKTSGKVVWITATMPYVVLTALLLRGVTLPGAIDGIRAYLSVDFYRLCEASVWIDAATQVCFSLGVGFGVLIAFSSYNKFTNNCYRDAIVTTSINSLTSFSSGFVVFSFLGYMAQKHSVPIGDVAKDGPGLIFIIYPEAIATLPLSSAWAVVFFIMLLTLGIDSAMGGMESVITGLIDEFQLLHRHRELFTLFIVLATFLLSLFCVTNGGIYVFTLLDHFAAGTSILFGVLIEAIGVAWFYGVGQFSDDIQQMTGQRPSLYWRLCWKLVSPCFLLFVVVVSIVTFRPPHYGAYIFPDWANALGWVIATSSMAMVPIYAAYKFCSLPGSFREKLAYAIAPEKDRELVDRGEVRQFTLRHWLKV

In the case of `N#Cc1ccc2[nH]cc(C3CCC(N4CCCCC4)C3)c2c1` (stereo not drawn), the IC50 in [1] is 65 nM.

`CN(C)[C@H]1CC[C@@H](c2c[nH]c3ccc(C#N)cc23)C1` displayed an IC50 in [1] of 0.38 nM.

For the compound `CN(Cc1ccccc1)C1CCC(c2c[nH]c3ccc(C#N)cc23)C1` (stereo not drawn), the IC50 in series [1] stood at 5.3 nM.

In series [1], `CN(C)[C@H]1CC[C@H](c2c[nH]c3ccc(C#N)cc23)C1` registered an IC50 of 0.97 nM.

`CCN(C)C1CCC(c2c[nH]c3ccc(F)cc23)C1` (stereo not drawn) showed an IC50 in [1] of 3.7 nM.

For `CN(C)C1CCC(c2c[nH]c3ccc(Br)cc23)C1` (stereo not drawn), the IC50 in series [1] was 4.3 nM.

With `CN(C)C1CCC(c2c[nH]c3cc(Cl)ccc23)C1` (stereo not drawn), the IC50 in [1] came to 6.5 nM.

In series [1], `N#Cc1ccc2[nH]cc(C3CCC(NCCc4ccccc4)C3)c2c1` (stereo not drawn) registered an IC50 of 10 nM.

In series [1], `CN(C)C1CCC(c2c[nH]c3ccc(Cl)cc23)C1` (stereo not drawn) showed an IC50 of 3 nM.

Turning to `CN(C)[C@@H]1CC[C@H](c2c[nH]c3ccc(C#N)cc23)C1`, the bioavailability in series [2] was determined as 51%. In addition, the half-life in [3] was 33 min. The Tmax in series [4] amounted to 60 min. In addition, the IC50 in [5] was 1300 nM; in series [7], 840 nM; in series [9], 7200 nM; in [10], above 30000 nM; in series [1] it was 0.22 nM; in [11], 37 nM. For the same compound, the 50% inhibitory concentration (IC50) was above 1000 nM in [12]; 340 nM in [14]; 6900 nM in series [16]; above 10000 nM in series [17]; above 30000 nM in series [18]; above 1000 nM in series [19]. The IC50 is above 10000 nM in [20] and 1300 nM in series [21]. In addition, the outcome in series [6] was Active. For the same compound, the Activity in series [8] was 150%; in [15], “Dose-dependent effect”. The compound further gave a Drug uptake in series [13] of 1000 nM. Besides, in series [22], the concentration at 2 h stood at 820 nM.

`CN(C)C1CCC(c2c[nH]c3ccc(F)cc23)C1` (stereo not drawn) yielded an IC50 in series [1] of 1.7 nM.

The compound `CNC1CCC(c2c[nH]c3ccc(C#N)cc23)C1` (stereo not drawn) showed an IC50 in [1] of 8.5 nM.

Compound `N#Cc1ccc2[nH]cc(C3CCC(N)C3)c2c1` (stereo not drawn) registered an IC50 in [1] of 32 nM.

Consider `CN(C)C1CCC(c2c[nH]c3cc(F)ccc23)C1` (stereo not drawn), for which the IC50 in series [1] was determined as 5.1 nM.

`N#Cc1ccc2[nH]cc(C3CCC(N4CCc5ccccc5C4)C3)c2c1` (stereo not drawn) returned an IC50 in [1] of 6.5 nM.

Consider `CCN(C)C1CCC(c2c[nH]c3ccc(C#N)cc23)C1` (stereo not drawn), for which the IC50 in series [1] was 1.6 nM.

As for `CN(CCc1ccccc1)C1CCC(c2c[nH]c3ccc(C#N)cc23)C1` (stereo not drawn), the IC50 in series [1] came out at 6.2 nM.

In turn, `N#Cc1ccc2[nH]cc(C3CCC(N4Cc5ccccc5C4)C3)c2c1` (stereo not drawn) gave an IC50 in series [1] of 6.8 nM.

On to `Fc1ccc2[nH]cc(C3CCC(N4CCCC4)C3)c2c1` (stereo not drawn), for which the IC50 in [1] is 2.9 nM.

`CN(C)C1CCC(c2c[nH]c3cccc(Br)c23)C1` (stereo not drawn) displayed an IC50 in series [1] of 5.3 nM.

Consider `CN(C)[C@@H]1CC[C@H](c2c[nH]c3ccc(F)cc23)C1` (single isomer, unassigned), for which the IC50 in series [1] amounted to 2.4 nM.

In series [1], `CN(C)[C@@H]1CC[C@@H](c2c[nH]c3ccc(C#N)cc23)C1` gave an IC50 of 1.3 nM.

`N#Cc1ccc2[nH]cc(C3CCC(N4CCOCC4)C3)c2c1` (stereo not drawn) showed an IC50 in series [1] of 110 nM.

For `CN(C)C1CCC(c2c[nH]c3cccc(F)c23)C1` (stereo not drawn), in series [1], the IC50 worked out at 31 nM.

`CN(C)C1CCC(c2c[nH]c3cc(Br)ccc23)C1` (stereo not drawn): the IC50 in series [1] worked out at 9.6 nM.

In turn, `CCCNC1CCC(c2c[nH]c3ccc(C#N)cc23)C1` (stereo not drawn) yielded an IC50 in [1] of 30 nM.

On to `N#Cc1ccc2[nH]cc(C3CCC(NCc4ccccc4)C3)c2c1` (stereo not drawn), for which, in series [1], the IC50 was 15 nM.

As for `CN(C)C1CCC(c2c[nH]c3c(F)cccc23)C1` (stereo not drawn), the IC50 in [1] came to 3.3 nM.

The compound `CCN(CC)C1CCC(c2c[nH]c3ccc(F)cc23)C1` (stereo not drawn) registered an IC50 in series [1] of 7.3 nM.

As to `CN(C)C1CCC(c2c[nH]c3c(Br)cccc23)C1` (stereo not drawn), the IC50 in [1] came to 1.6 nM.

In turn, `CN(C)C1CCC(c2c[nH]c3c(Cl)cccc23)C1` (stereo not drawn) displayed an IC50 in series [1] of 1.4 nM.

For the compound `CCN(CC)C1CCC(c2c[nH]c3ccc(C#N)cc23)C1` (stereo not drawn), in series [1], the IC50 was 6.2 nM.

Consider `CCNC1CCC(c2c[nH]c3ccc(C#N)cc23)C1` (stereo not drawn), for which the IC50 in series [1] was found to be 6.6 nM.

The compound `CN(C)[C@@H]1CC[C@@H](c2c[nH]c3ccc(F)cc23)C1` registered a half-maximal inhibitory concentration (IC50) in series [1] of 2.8 nM.

In the case of `CN(C)[C@H]1CC[C@H](c2c[nH]c3ccc(F)cc23)C1`, the IC50 in series [1] came out at 5.9 nM.

In the case of `CN(C)C1CCC(c2c[nH]c3ccc(C#N)cc23)C1` (stereo not drawn), in [1], the IC50 came out at 0.48 nM.

`N#Cc1ccc2[nH]cc(C3CCC(N4CCCC4)C3)c2c1` (stereo not drawn) gave an IC50 in series [1] of 3 nM.
